ChEMBL document CHEMBL3600299, “Identification of alpha-substituted acylamines as novel, potent, and orally active mGluR5 negative allosteric modulators” (Bioorg Med Chem Lett, 2015)
pIC50: −log10 of the molar value. Calls of active or inactive are those of the source.

How the values were obtained:
[1] = target: T1, Metabotropic glutamate receptor 5 (Homo sapiens, UniProt P41594); experiment: Negative allosteric modulator activity against human mGluR5 expressed in HEK293 cells assessed as inhibition of glutamate-induced inositol phosphate accumulation by IP-one HTRF assay; assay type: functional, cell-based
In short: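 HEK293 cells stably expressing human mGluR5 incubated 60 min with 2.5 lmol/L glutamate, with or without compound. Glutamate-induced inositol phosphate (IP1) accumulation read by IP-One HTRF kit.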
Target sequence in this assay (P41594 whole entry): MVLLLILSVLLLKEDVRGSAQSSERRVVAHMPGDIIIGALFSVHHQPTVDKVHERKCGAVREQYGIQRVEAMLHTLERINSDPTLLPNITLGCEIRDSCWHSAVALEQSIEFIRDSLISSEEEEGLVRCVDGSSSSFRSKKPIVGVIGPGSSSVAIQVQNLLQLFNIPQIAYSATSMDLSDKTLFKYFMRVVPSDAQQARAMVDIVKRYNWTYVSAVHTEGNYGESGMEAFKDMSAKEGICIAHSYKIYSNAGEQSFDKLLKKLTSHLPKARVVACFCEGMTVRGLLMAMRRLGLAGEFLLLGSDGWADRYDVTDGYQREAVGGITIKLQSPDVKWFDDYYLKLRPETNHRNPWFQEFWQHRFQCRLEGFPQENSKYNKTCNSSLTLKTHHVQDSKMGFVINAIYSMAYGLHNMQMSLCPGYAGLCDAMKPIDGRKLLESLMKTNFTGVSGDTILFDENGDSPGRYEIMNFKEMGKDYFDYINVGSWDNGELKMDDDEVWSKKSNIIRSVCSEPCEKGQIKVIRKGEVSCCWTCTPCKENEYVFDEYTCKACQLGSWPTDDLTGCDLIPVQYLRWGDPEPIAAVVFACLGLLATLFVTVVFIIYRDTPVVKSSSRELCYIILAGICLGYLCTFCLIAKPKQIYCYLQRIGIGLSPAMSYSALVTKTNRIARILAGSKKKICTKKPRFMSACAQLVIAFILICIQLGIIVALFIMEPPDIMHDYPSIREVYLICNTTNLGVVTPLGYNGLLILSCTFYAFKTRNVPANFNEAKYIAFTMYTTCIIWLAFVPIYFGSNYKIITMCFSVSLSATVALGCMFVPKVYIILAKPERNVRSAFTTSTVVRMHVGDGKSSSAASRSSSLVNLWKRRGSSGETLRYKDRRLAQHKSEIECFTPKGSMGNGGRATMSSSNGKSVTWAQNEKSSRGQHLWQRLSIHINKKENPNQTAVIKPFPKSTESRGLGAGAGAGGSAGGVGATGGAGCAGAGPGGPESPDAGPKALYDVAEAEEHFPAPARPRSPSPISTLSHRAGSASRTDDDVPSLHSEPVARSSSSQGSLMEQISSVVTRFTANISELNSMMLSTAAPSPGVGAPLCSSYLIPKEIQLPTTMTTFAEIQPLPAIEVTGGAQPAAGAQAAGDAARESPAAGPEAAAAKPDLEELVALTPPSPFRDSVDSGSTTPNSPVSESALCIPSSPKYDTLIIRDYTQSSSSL

[2] = target: T1, Metabotropic glutamate receptor 5; experiment: Negative allosteric modulator activity against human mGluR5 expressed in HEK293 cells assessed as inhibition of glutamate-induced inositol phosphate accumulation at 100 nM by IP-one HTRF assay; assay type: functional, cell-based
Target sequence in this assay (P41594 21-1212 limits assumed): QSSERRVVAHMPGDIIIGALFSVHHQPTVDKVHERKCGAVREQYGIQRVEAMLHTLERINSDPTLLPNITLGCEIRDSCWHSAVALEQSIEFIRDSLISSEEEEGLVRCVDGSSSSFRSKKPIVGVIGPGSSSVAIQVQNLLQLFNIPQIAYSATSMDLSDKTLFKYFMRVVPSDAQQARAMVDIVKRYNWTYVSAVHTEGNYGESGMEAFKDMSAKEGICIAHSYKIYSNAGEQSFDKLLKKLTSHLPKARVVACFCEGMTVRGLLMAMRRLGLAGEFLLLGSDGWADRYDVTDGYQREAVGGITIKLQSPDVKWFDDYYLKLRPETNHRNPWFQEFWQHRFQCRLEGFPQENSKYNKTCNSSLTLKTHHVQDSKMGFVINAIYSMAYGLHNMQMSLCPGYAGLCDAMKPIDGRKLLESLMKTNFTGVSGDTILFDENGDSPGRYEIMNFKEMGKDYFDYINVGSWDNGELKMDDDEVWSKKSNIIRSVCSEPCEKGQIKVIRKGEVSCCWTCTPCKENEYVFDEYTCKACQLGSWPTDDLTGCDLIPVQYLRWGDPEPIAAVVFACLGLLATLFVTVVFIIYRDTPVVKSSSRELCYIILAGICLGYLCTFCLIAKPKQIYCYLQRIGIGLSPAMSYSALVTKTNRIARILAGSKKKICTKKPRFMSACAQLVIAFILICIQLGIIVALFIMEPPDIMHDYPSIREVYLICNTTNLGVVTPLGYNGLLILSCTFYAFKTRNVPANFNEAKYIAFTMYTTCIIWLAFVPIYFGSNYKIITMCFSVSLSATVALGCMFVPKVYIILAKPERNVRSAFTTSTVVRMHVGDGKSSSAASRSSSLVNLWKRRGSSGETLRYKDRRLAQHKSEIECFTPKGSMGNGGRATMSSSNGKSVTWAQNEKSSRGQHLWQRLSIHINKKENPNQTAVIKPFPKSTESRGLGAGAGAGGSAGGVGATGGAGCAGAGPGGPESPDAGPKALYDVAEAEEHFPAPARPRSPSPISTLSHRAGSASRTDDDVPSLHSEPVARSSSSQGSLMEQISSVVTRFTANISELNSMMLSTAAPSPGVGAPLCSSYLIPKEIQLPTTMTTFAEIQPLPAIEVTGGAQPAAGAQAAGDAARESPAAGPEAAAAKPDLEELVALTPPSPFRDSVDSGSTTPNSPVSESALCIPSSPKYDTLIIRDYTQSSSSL

Mus musculus [3] = experiment: Anxiolytic-like activity in mouse model of stress-induced hyperthermia assessed as reduction in stress-induced hyperthermia response at 1 mg/kg, po dosed 1 hr before first rectal temperature measurement; assay type: functional, organism-based
In short: (§1)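 Mice dosed orally with test article in 0.5% methylcellulose vehicle 1 h before first rectal temperature (T1); second rectal temperature (T2) taken 10 min after T1. Basal temperature from T1; SIH response defined as T2–T1. Mean ± SEM, n = 10 per group; one-tailed Williams' test vs vehicle, p <0.025.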

Mus musculus [4] = experiment: Effect on basal rectal temperature in mouse model of stress-induced hyperthermia at 0.1 to 1 mg/kg, po dosed 1 hr before first rectal temperature measurement; assay type: ADME, organism-based; conditions: in vivo; in short: as §1

Row | SMILES | pIC50 [1] | other results
1 | Cc1ccc(Nc2ncc([C@H](NC(=O)c3nccs3)C3CCCCC3)cc2Cl)cn1 | 7.42 | 
2 | CCC[C@@H](NC(=O)c1cscn1)c1cnc(Nc2ccc(C)nc2)c(Cl)c1 | 7.51 | 
3 | Cc1ccc(Nc2ncc([C@H](NC(=O)c3nccs3)C(C)(C)C)cc2Cl)cn1 | 7.51 | 
4 | CCC[C@@H](NC(=O)c1ncc(C)s1)c1cnc(Nc2ccc(C)nc2)c(Cl)c1 |  | inhibition [2]: 49%
5 | Cc1ccc(Nc2ncc(C3CCCN3C(=O)c3nccs3)cc2Cl)cn1 (stereo not given) | 6.74 | 
6 | CCC[C@@H](NC(=O)c1nccs1)c1cnc(Nc2cnc(C)nc2)c(Cl)c1 | 7.36 | 
7 | CCC[C@@H](NC(=O)c1nccs1)c1cnc(Nc2cccnc2)c(Cl)c1 | 7.15 | 
8 | CCCN(Cc1cnc(Nc2ccc(C)nc2)c(Cl)c1)C(=O)c1nccs1 | 6.23 | 
9 | CCCC[C@@H](NC(=O)c1nccs1)c1cnc(Nc2ccc(C)nc2)c(Cl)c1 | 7.51 | 
10 | CCC[C@@H](NC(=O)c1ncco1)c1cnc(Nc2ccc(C)nc2)c(Cl)c1 | 7.37 | 
11 | Cc1ccc(Nc2ncc([C@@H](NC(=O)c3nccs3)C3CCC3)cc2Cl)cn1 | < 6.00 | 
12 | CCC[C@@H](NC(=O)c1ccccc1)c1cnc(Nc2ccc(C)nc2)c(Cl)c1 |  | inhibition [2]: 30%
13 | CC[C@H](NC(=O)c1nccs1)c1cnc(Nc2ccc(C)nc2)c(Cl)c1 | < 6.00 | 
14 | COC[C@H](NC(=O)c1nccs1)c1cnc(Nc2ccc(C)nc2)c(Cl)c1 | 7.25 | 
15 | Cc1ccc(Nc2ncc([C@@H](Cc3ccccc3)NC(=O)c3nccs3)cc2Cl)cn1 | 7.26 | 
16 | CCC[C@H](NC(=O)c1nccs1)c1cnc(Nc2ccc(C)nc2)c(Cl)c1 | 6.01 | 
17 | Cc1ccc(Nc2ncc([C@@H](NC(=O)c3nccs3)C(C)C)cc2Cl)cn1 | 5.98 | 
18 | CCC[C@@H](NC(=O)c1nccs1)c1cnc(Nc2cnc(C)s2)c(Cl)c1 | 7.22 | 
19 | CCC[C@@H](NC(=O)c1nccs1)c1cnc(Nc2ccc(C(F)(F)F)nc2)c(Cl)c1 |  | inhibition [2]: 31%

More lines, in order of rising pIC50 [1], values ahead:

Row | pIC50 [1] | SMILES | other results
20 | 7.54 | CCCC(NC(=O)c1nccs1)c1cnc(Nc2ccc(C)nc2)c(Cl)c1 (stereo not given) | 
21 | 7.56 | CCC[C@@H](NC(=O)c1ccccn1)c1cnc(Nc2ccc(C)nc2)c(Cl)c1 | 
22 | 7.63 | CCC[C@@H](NC(=O)c1cocn1)c1cnc(Nc2ccc(C)nc2)c(Cl)c1 | 
23 | 7.78 | Cc1ccc(Nc2ncc([C@H](NC(=O)c3nccs3)C3CCCC3)cc2Cl)cn1 | 
24 | 7.81 | CC[C@@H](NC(=O)c1nccs1)c1cnc(Nc2ccc(C)nc2)c(Cl)c1 | 
25 | 7.88 | CCC[C@@H](NC(=O)c1nccs1)c1cnc(Nc2ccc(OC)nc2)c(Cl)c1 | 
26 | 7.89 | CCC[C@@H](NC(=O)c1nccs1)c1cnc(Nc2ccc(F)nc2)c(Cl)c1 | 
27 | 8.00 | CCC[C@@H](NC(=O)c1nc(C)cs1)c1cnc(Nc2ccc(C)nc2)c(Cl)c1 | 
28 | 8.01 | Cc1ccc(Nc2ncc([C@H](NC(=O)c3nccs3)C3CC3)cc2Cl)cn1 | 
29 | 8.03 | Cc1ccc(Nc2ncc([C@H](NC(=O)c3nccs3)C3CCC3)cc2Cl)cn1 | 
30 | 8.06 | C/C=C/C[C@@H](NC(=O)c1nccs1)c1cnc(Nc2ccc(C)nc2)c(Cl)c1 | 
31 | 8.09 | CCC[C@@H](NC(=O)c1nccs1)c1cnc(Nc2ccc(C)nc2)c(Cl)c1 | 
32 | 8.12 | Cc1ccc(Nc2ncc([C@H](NC(=O)c3nccs3)C(C)C)cc2Cl)cn1 | 
33 | 8.62 | C=CC[C@@H](NC(=O)c1nccs1)c1cnc(Nc2ccc(C)nc2)c(Cl)c1 | Activity (Mus musculus [3]): Active; Activity (Mus musculus [4]): Non-toxic
